From PubChem
An excerpt weighted towards active compounds, which were near 1.9% of everything screened.
LMPTP block: blocks human LMPTP phosphatase | actives 0.22% (n = 360,000) | recombinant LMPTP-A, OMFP fluorogenic substrate, fluorescence intensity | P24666 | AID 651560 | inhibition, % at 20 µM;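 active means compounds that cut the enzyme signal by at least half of the control window in the single-dose screen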;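 further: plate controls were DMSO wells with enzyme plus substrate for no effect and substrate without enzyme for full effect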
Target sequence (P24666 whole entry, looked up): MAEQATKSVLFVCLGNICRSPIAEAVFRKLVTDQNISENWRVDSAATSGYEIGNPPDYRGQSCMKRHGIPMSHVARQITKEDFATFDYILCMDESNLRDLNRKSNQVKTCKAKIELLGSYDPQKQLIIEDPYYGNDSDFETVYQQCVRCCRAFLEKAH
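Buffer or medium: Bis-Tris pH 6.0, DTT, detergent; Assay system: LMPTP-A enzyme; Quantity: 0.625 nM enzyme; Detection: endpoint fluorescence intensity; Times: 50 min dark incubation at room temperature; Controls: substrate-only low control, DMSO enzyme-plus-substrate high control; Doses: single 20 µM dose; Read-out: percent inhibition versus substrate-only and uninhibited controls; Reagent: 400 µM OMFP.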
STEP block: inhibitors of human striatal-enriched phosphatase STEP; actives 0.25% (n = 360,000); inhibition, % at 20 µM; recombinant STEP, OMFP fluorogenic substrate, fluorescence; P54829; AID 588621;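 active means inhibition at 20 µM, scaled per plate between control wells, above about 37%, limit read from the data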;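 further: 0% = DMSO with enzyme and substrate and 100% = substrate only without enzyme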
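System: isolated STEP enzyme; schedule: 20 min enzyme reaction at room temperature, protected from light; medium: Bis-Tris buffer pH 6.0, 2.5 mM DTT, 0.005% Tween 20; signal: fluorescence, 480/540 nm; dosing: single compound dose of 20 µM, 1% DMSO final; also added: OMFP substrate, 25 µM final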
SUMO1-SIM PPI: modulators of human SUMO1-mediated protein-protein interactions; inhibition, % at 20 µM; SUMO1 binding to a labelled peptide, TR-FRET, 1 h; actives 0.33% (n = 360,000); in the data active means inhibition above about 37%
Target sequence (P63165 whole entry, looked up): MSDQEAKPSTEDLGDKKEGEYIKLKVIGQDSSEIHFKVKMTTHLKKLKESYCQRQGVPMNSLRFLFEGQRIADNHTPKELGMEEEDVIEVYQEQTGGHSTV
FAS-TE inh: FAS thioesterase (human) inhibition; P49327; recombinant FAS-TE, OMFH fluorogenic substrate, fluorescence endpoint; inhibition, % at 15 µM; actives 0.67% (n = 360,000); AID 602261;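 active means compounds whose normalised, plate-corrected inhibition of enzyme fluorescence in the single-dose primary screen is 50% or more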;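 further: 0% = DMSO with enzyme and 100% = substrate without enzyme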
Scp1 inh: blocks human Scp-1 phosphatase activity; Recombinant Scp1, phosphopeptide, malachite green phosphate absorbance; Q9GZU7; AID 493091; inhibition, % at 20 µM; actives 0.88% (n = 340,000);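 active means inhibition above about 50% at 20 µM, limit read from the data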;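 further: plate controls were DMSO wells with enzyme for no effect and wells lacking enzyme for full effect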
Target sequence (Q9GZU7 76-261 limits assumed): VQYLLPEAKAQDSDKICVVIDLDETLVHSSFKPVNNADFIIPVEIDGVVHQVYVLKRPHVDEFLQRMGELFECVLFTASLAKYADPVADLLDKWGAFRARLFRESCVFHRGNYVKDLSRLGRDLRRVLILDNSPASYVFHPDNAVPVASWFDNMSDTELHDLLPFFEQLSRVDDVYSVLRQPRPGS
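Test system: SCP-1 phosphatase catalytic domain, residues 76-261 | Compound dosing: One concentration, 20 µM, with 1.0% DMSO | Schedule: 45 min room-temperature reaction, 5 min colour, 30 min stabiliser | Detection: Absorbance at 630 nm | Read-out basis: % inhibition of SCP-1 phosphate liberation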
FAS-TE inh conf: FAS thioesterase (human) inhibition, confirmation; shares compounds with FAS-TE inh; recombinant FAS-TE, OMFH fluorogenic substrate, fluorescence; inhibition, % at 15 µM; actives 45% (n = 2,300);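 active means compounds inhibiting the enzyme by at least 50% at 15 µM in any one of the replicates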;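 further: 0% = enzyme with DMSO only and 100% = wells lacking enzyme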
Starred values were filed as active, the others as inactive; x = no result shown.

SMILES	LMPTP block	STEP block	SUMO1-SIM PPI	FAS-TE inh	Scp1 inh	FAS-TE inh conf
COc1ccc(C2/C(=C(/O)c3ccc(F)cc3)C(=O)C(=O)N2CCCN(C)C)cc1 (configuration not stated)	-1.2	0.3	1.8	-4.8	-10.4	x
CCCCc1ccc(/C(C)=N/Nc2cc(N3CCOCC3)nc(C)n2)cc1	4.1	-0.2	-1.3	73.3*	-9.4	20.3
Cn1c(=O)c2c(nc(N3CCOCC3)n2C/C=C/c2ccccc2)n(C)c1=O	-0.4	-2.4	5.0	-3.2	-6.2	x
Cc1nn(-c2ccccc2)c(N2CCCC2)c1/C=N/NC(=O)c1cccc(S(=O)(=O)Nc2ccc(Cl)cc2)c1	2.6	-0.4	12.1	50.5*	-17.2	19.9
O=C(NCCN1C(=O)S/C(=C\c2ccccc2)C1=O)C1CCN(S(=O)(=O)c2cccs2)CC1	2.0	2.0	-19.3	52.7*	-10.3	58.0*
COc1ccc(C2CC(c3cccs3)=NN2C(=O)CSc2nc(=O)n3ccc(C)cc3n2)cc1 (configuration not stated)	18.3	0.7	-1.0	56.6*	22.6	56.8*
COc1ccc([N+](=O)[O-])cc1/C=N/NC(=O)/C(=C\c1cccs1)NC(=O)c1ccccc1	1.3	3.5	-12.3	79.4*	-0.7	65.7*
Cc1ccc(S(=O)(=O)N(C)C)cc1NC(=O)COC(=O)Cc1ccsc1	0.2	2.9	7.4	-0.9	-3.8	x
Cc1cc(C)c(NC(=O)COC(=O)c2cccc3c2C(=O)c2ccccc2C3=O)c(C)c1	3.0	3.3	-15.0	8.5	-7.8	x
O=C(N/N=C/c1ccoc1)c1cccc([N+](=O)[O-])c1	1.0	9.5	-23.5	5.0	24.3	x
O=C1/C(=C/c2ccccc2Cl)SC(=S)N1CCCC(=O)N(CCO)c1ccccc1	5.4	1.4	-14.9	56.3*	-8.0	39.6*
O=C(CN1C(=O)/C(=C2\SC(=S)N(C3CCS(=O)(=O)C3)C2=O)c2ccccc21)Nc1ccccc1 (configuration not stated)	9.3	6.1	-3.6	10.3	-4.9	x
COc1cc(CCC(C)=O)ccc1OC(=O)c1c(F)cccc1Cl	-0.7	-3.3	6.5	-4.1	-21.4	x
COc1ccc2[nH]c3c(c2c1)CCN1C(=O)C(CC(=O)NCc2ccco2)C[C@H](C(=O)N2CCOCC2)[C@@]31CCC1CCCC1 (some centres not stated)	-3.0	-2.6	-7.1	64.6*	1.3	76.3*
CCN(CC)S(=O)(=O)c1ccc(N2CCc3ccccc3C2)nc1	1.1	2.9	2.6	63.9*	-9.8	63.2*
O=C(N/N=C/c1ccc(Br)o1)/C(=C/c1ccc([N+](=O)[O-])cc1)NC(=O)c1ccccc1	0.3	5.2	-16.8	57.8*	3.5	31.6*
Cc1ccc(S(=O)(=O)N2[C@@H](c3cccc(Cl)c3)C(C(=O)OC(C)(C)C)=CC[C@H]2c2ccc(C(C)C)cc2)cc1	0.6	3.4	2.3	19.9	x	x
Cc1noc(C)c1S(=O)(=O)Nc1ccc2c(c1)C(=O)N([C@H](C)CO)C[C@H](C)[C@@H](CN(C)C(=O)Nc1ccc(C(F)(F)F)cc1)O2	-1.4	-1.5	3.4	4.2	37.1	x
CCCCCNC(=O)C(c1ccnc2ccccc12)n1c(=O)c(-c2cc3ccccc3[nH]2)nc2ccccc21 (configuration not stated)	3.5	x	5.5	x	x	x
CN(C)CCCNC(=O)CC1C[C@H](C(=O)N2CCOCC2)[C@@]2(CCC3CCCC3)c3[nH]c4ccccc4c3CCN2C1=O (some centres not stated)	-2.8	0.2	-0.3	77.8*	-0.1	85.7*
Cc1ccccc1-c1cc(C(=O)NCC2CC2)nn1CC1CC(c2cccc([N+](=O)[O-])c2)=NO1 (configuration not stated)	1.4	-1.2	-13.6	24.7	-4.4	x
CC1(C)CC(=O)C(C=NCC2CCNCC2)=C(O)C1	-8.3	-0.9	-0.6	-4.4	-1.2	x
Cc1ccc(C(=O)OCC(=O)NCc2ccco2)cc1C	-2.0	-4.1	-5.1	-7.5	-12.0	x
O=C(CCN1C(=O)/C(=C/c2ccccc2Cl)SC1=S)Nc1ccccn1	1.0	1.8	-14.9	64.7*	7.0	58.5*
COc1cc2c(cc1OC)/C(=C/C(=O)c1cccc([N+](=O)[O-])c1)NCC2	1.2	3.9	-34.2	20.2	-15.6	x
SMILES	LMPTP block	STEP block	SUMO1-SIM PPI	FAS-TE inh	Scp1 inh	FAS-TE inh conf
Cc1nc2cc(C(F)(F)F)ccc2n1CCNc1nc(-c2ccc([N+](=O)[O-])c(Cl)c2)cs1	4.1	0.1	-2.0	52.2*	-5.6	30.2
CCCCn1nnc(NC(=O)Cc2ccc(Cl)cc2)n1	-2.5	-1.0	-6.6	-2.8	19.8	x
COc1ccc(C(=O)NC(C)CCc2ccccc2)cc1[N+](=O)[O-] (configuration not stated)	0.2	-3.1	-8.3	51.3*	-10.2	51.7*
C/C(=N\Nc1nc(Cl)c(Cl)cc1Cl)c1ccc(S(=O)(=O)NCc2ccco2)cc1	1.3	-1.7	1.5	52.0*	-4.8	41.3
O=[N+]([O-])c1ccc(N2CCN(S(=O)(=O)c3ccc(Cl)c(Cl)c3)CC2)cc1NCCN1CCOCC1	1.7	0.7	-5.3	71.2*	10.7	9.6
CCCOc1ccc(-c2nc(C#N)c(N3CCC(C(N)=O)CC3)o2)cc1	1.2	5.5	-0.5	8.8	-10.9	x
Cc1coc2cc3oc(=O)c(CCC(=O)NCCN4CCOCC4)c(C)c3cc12	-1.3	1.4	2.3	-3.9	4.1	x
Cc1cccc(Nc2nnc(-c3ccc(N4CCOCC4)c([N+](=O)[O-])c3)c3ccccc23)c1	5.2	4.8	-17.3	82.3*	2.1	22.7
Nc1nc2cc(Cl)ccc2cc1C(=O)NCCCc1ccccc1	1.6	x	-3.2	3.0	x	x
COC(=O)[C@@]12C[C@@H](CC(=O)NCc3cccc(C(F)(F)F)c3)C(=O)N(Cc3ccc4c(c3)OCO4)C1=CCC(C)(C)C2	4.3	x	-1.3	x	x	x
CCOC1=C2[C@H](c3ccccc3Cl)N(S(=O)(=O)c3ccc(C)cc3)C[C@H]2C(C#N)(C#N)C(C#N)(C#N)C1	-0.7	-3.8	6.1	76.3*	x	14.2
COC(=O)c1ccc(/C=C/C(=O)OCC(=O)Nc2sccc2C(N)=O)cc1	5.5	-2.1	-9.3	3.4	1.9	x
Cc1ccc2nc(-c3ccccc3)cc(C(=O)N3CCN(S(=O)(=O)c4c(C)noc4C)CC3)c2c1	1.5	2.9	-16.0	70.2*	2.6	19.2
COc1ccc(C(=O)N2CCN(CCc3ccccc3)CC2)cc1[N+](=O)[O-]	-1.0	1.1	-15.6	87.1*	-2.4	90.2*
COc1ccc(F)cc1-c1cc(C(=O)NCc2ccc(C(F)(F)F)cc2)[nH]n1	3.7	1.0	0.1	53.0*	x	13.2
COC(=O)C[C@@H]1CC[C@@H](NC(=O)Nc2cc(F)ccc2F)[C@@H](CO)O1	-0.4	x	3.8	x	x	x
COc1ccc(N2CCN(c3nc4ccccn4c(=O)c3/C=C(\C#N)S(=O)(=O)c3ccccc3)CC2)cc1	1.1	-0.6	-3.1	19.7	8.6	x
CCCCOCCCNC(=O)C[C@@H]1C[C@@]2(C(=O)OC)CCCCC=C2N(Cc2cccc3ccccc23)C1=O	0.3	x	3.5	15.9	x	x
